A short description of assay [1]: S. cerevisiae growth inhibition in permissive medium (OD615), pilot counter-assay for S. cerevisiae lifespan shortening project, permissive growth control (AID 705). Conditions: OD615, 24 h, at 10 µM, hits give high values. The essentials: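 System – S. cerevisiae with engineered DeaD lifespan system · Buffer or medium – SC raffinose/galactose permissive medium · Schedule – cells pre-grown 4 h, then 24 h compound exposure, 30 °C humidified · Technique – culture turbidity as optical density at 615 nm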

Assay [2] can be described thus: S. cerevisiae growth inhibition in restrictive medium, OD615, pilot screen, restrictive growth control, yeast lifespan reduction project (AID 706;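 active means growth inhibition above a set limit, 3 SD over mean compound inhibition, in both replicates, cut at about 43% in these data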;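 further: modified DeaD lifespan yeast strain shifted to restrictive glucose medium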). Conditions: OD615, 48 h, at 10 µM, hits give high values. In a few lines:
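Material: engineered S. cerevisiae DeaD strain / Medium: glucose-based CSMM-D restrictive medium / Compound: single dose of 10 µM compound final, 0.25% DMSO / Timing: 4 h pre-incubation, 48 h exposure at 30 °C / Technique: OD615 absorbance reading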

Assay [3] in a line: doxorubicin toxicity protection in MRP-1 cells – H69AR cells, CellTiter-Glo, duplicate, MRP-1 activator project, pilot screen (AID 807;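 active means viability increase at or above a cutoff of the median across tested compounds plus 3 SD, cut at about 8.5% in these data, passing the limit was not always enough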;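 further: compound pretreatment 18-22 h then 72 h combined with doxorubicin; 0% = doxorubicin alone and 100% = vehicle without doxorubicin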). Conditions: H69AR viability with doxorubicin, CellTiter-Glo luminescence; at 10 µM; hits give high values. (Cellular ATP, detected with luciferase, serves as a proxy for viable cell number.)
The nature of assay [4]: viability of HCT116 without oncogenic beta-catenin – human colon tumor cells, pilot screen (AID 823;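 active means cell viability at or below a set limit in both duplicate runs, the limit being the all-compound median minus 4 SD, cut at about 23% in these data, passing the limit was not always enough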;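 further: 0% = wells killed by 20 µM Hyamine and 100% = untreated DMSO cell wells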). The settings on record: HCT116 beta-catenin knockout viability, CellTiter-Glo, 60 h; at 10 µM; hits give low values.
Assay [5] can be described thus: viability of PTEN-null HCT116 cells – cell-based, HCT116 clonal line, CellTiter-Glo, pilot screen (AID 824;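 active means viability at or below 27.92% in each of two runs, the all-compound median minus 4 SD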;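 further: 0% = 20 µM Hyamine control and 100% = vehicle cell control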). Conditions: HCT116 PTEN-deleted viability, 60 h, at 10 µM, hits give low values.
Assay [6] is described as follows: RAM pathway blockade in budding yeast – dse1pr::URA3 reporter, 5-FOA selection, pilot screen (AID 869;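 active means inhibition over a set limit, the all-compound mean plus 3 SD, in both replicate runs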;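 further: 0% = DMSO wells with no growth and 100% = 10 µM 1-NA-PP1 with full growth; RAM network block rescues cells from 5-FOA so hits raise OD615 growth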). The settings on record: S. cerevisiae dse1pr::URA3 5-FOA growth, OD615, 2 d; at 10 µM; hits give high values; strain carries analog-sensitive mutant Cbk1 kinase.
A short description of assay [7]: RAM signaling pathway blockade in yeast – S. cerevisiae, Pdr1DBD-CYC8 efflux-inhibited sensitized strain, primary screen (AID 1298;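 active means RAM network inhibition above 8.4% in each of two replicates, 3 SD over the compound average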;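 further: 0% = DMSO untreated cells without growth and 100% = 10 µM 1-NA-PP1 full growth; higher means more yeast growth rescued from 5-FOA killing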). Conditions: S. cerevisiae cbk1-as DSE1-URA3 strain, 5-FOA growth OD615, 2 d; at 50 µM; hits give high values.

The source of these data is PubChem BioAssay.

Unmarked numbers belong to inactive results. Results filed as inconclusive are left out. Calls of active or inactive are those of the source.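 How the source made its calls, unless noted: active means growth inhibition above 25% in both replicates, a cutoff set 3 SD above the mean; inconclusive means above 25% in only one replicate; inactive means the rest.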

A word on the viability: it is a read-out of living cells in per cent, often relative to untreated cells. The term inhibition denotes the change of the read-out against control, counted positive when it falls. `CSc1nnc(Cn2c(=O)sc3ccccc32)n1-c1ccccc1`: the growth inhibition in assay [1] is -2.55%; in assay [2] it was 3.38%. Further, the viability increase in assay [3] was -0.84%. The viability was 104% in assay [4] and 102% in assay [5]. Besides, in assay [6], the inhibition is 2.03%. Further, the RAM network inhibition in assay [7] is 2.08%.

On to `CCn1c2c(c3cc(Cl)ccc31)CCCC2=O`, for which the growth inhibition in assay [1] was -8.81%; in assay [2], -10.1%. The viability increase in assay [3] is -0.32%. The viability in assay [4] was 96%; in assay [5], 97.8%. For the same molecule, the inhibition in assay [6] was 0.915%. Moreover, the RAM network inhibition in assay [7] is 4.07%.

As to `Cn1cnnc1SCC(=O)c1ccc2c(c1)CCCC2`, the growth inhibition in assay [1] was -1.79%; in assay [2], 12.5%. Besides, the viability increase in assay [3] is -1.07%. In addition, the results for the viability in assay [4] and in assay [5] were 105% and 96.6%, respectively. Also, the inhibition in assay [6] is 0.17%. Also, the RAM network inhibition in assay [7] was 4.35%.

Regarding `COc1cccc(C2C(C(=O)OCc3ccccc3)=C(C)Nc3ncnn32)c1OC` (centres undefined), the growth inhibition in assay [1] was -8.96%; in assay [2], 1.86%. Also, the viability increase in assay [3] was 0.73%. The viability in assay [4] was 103%; in assay [5], 83.5%. Further, in assay [6], the inhibition was 2.32%. For the same molecule, in assay [7], the RAM network inhibition is 4.9%.

As to `O=C(NCc1ccc2c(c1)OCO2)c1nnc(Cc2ccc(Cl)cc2)o1`, the values for the growth inhibition in assay [1] and in assay [2] were -5.43% and 4.12%, respectively. The viability increase in assay [3] is 2.05%. Also, the viability in assay [4] and in assay [5] was 103% each time. Moreover, the inhibition in assay [6] was 2.2%. Also, the RAM network inhibition in assay [7] was 5.48%.

On to `O=C(NCC1CCCO1)C1CC(=O)N(c2ccc(F)c(Cl)c2)C1` (centres undefined), for which the figures for the growth inhibition in assay [1] and in assay [2] were -7.27% and -1.83%, respectively. For the same molecule, in assay [3], the viability increase was -1.68%. Besides, the viability is 86.7% in assay [4] and 94.1% in assay [5]. The inhibition in assay [6] is 1.5%. The RAM network inhibition in assay [7] is 5.33%.

With `O=C(CCS(=O)NCc1ccccc1)NCc1ccccc1` (centres undefined), the growth inhibition in assay [1] was -7.98%; in assay [2], -11.4%. The viability increase in assay [3] is -2.13%. Also, the figures for the viability in assay [4] and in assay [5] were 99.7% and 99.9%, respectively. Also, in assay [6], the inhibition is 0.425%. Also, the RAM network inhibition in assay [7] was 1.51%.

`CN1CCN(CCCNC(=O)c2ccc3c(c2)N(Cc2ccccc2)CCS3)CC1`: the growth inhibition in assay [1] is -2.21%; in assay [2], -12.1%. Moreover, in assay [3], the viability increase is -5.47%. Besides, the viability was 64.8% in assay [4] and 67.4% in assay [5]. Moreover, in assay [6], the inhibition is 0.9%. Also, the RAM network inhibition in assay [7] was 4.28%.

With `COc1ccc(OC)c(C2CC(=O)c3c([nH]c(C(=O)OC(C)C)c3C)C2)c1` (centres undefined), the growth inhibition in assay [1] is -9.82%; in assay [2] it was -21.9%. In addition, in assay [3], the viability increase is -7.46%. Further, the viability in assay [4] was 15.2% (active); in assay [5], 14.8% (active). Besides, the inhibition in assay [6] was 1.69%. For the same molecule, the RAM network inhibition in assay [7] was 0.97%.

For `Cc1cccc(-c2nc(CS(=O)CC(=O)N3CCCCC3)c(C)o2)c1` (centres undefined), the values for the growth inhibition in assay [1] and in assay [2] were -8.38% and -15.3%, respectively. Also, the viability increase in assay [3] was -0.7%. Further, the viability in assay [4] was 101%; in assay [5] it was 92.3%. For the same molecule, the inhibition in assay [6] was 0.205%. Besides, the RAM network inhibition in assay [7] is 3.41%.

Turning to `Cc1nc2cc(-c3cccc(F)c3)nn2c(C)c1CCC(=O)N1CCN(c2ccccn2)CC1`, the growth inhibition in assay [1] is -0.315%; in assay [2] it was 3.5%. Besides, the viability increase in assay [3] is -1.74%. For the same molecule, the viability in assay [4] was 87.2%; in assay [5], 77.1%. For the same molecule, the inhibition in assay [6] was 0.32%. Further, the RAM network inhibition in assay [7] is 4.65%.

Regarding `CCOC(=O)c1c(NC(=O)c2cc(C3CC3)on2)sc2c1CCCC2`, the growth inhibition in assay [1] is -9.14%; in assay [2], 0.505%. For the same molecule, the viability increase in assay [3] was -1.3%. The viability in assay [4] was 102%; in assay [5], 97.5%. Also, the inhibition in assay [6] is 1.49%. In assay [7], the RAM network inhibition was 8.09%.

Consider `CSC(=NS(=O)(=O)c1ccc(C)cc1)SC`, for which the values for the growth inhibition in assay [1] and in assay [2] were -11% and -20.2%, respectively. Further, the viability increase in assay [3] was -1.03%. The viability in assay [4] is 94.6%; in assay [5], 93.1%. Also, the inhibition in assay [6] is 2.02%. In assay [7], the RAM network inhibition is 4.14%.

`c1ccc(CNc2ncnc3c2ncn3C2CCCCO2)cc1` (centres undefined): the growth inhibition is -5.22% in assay [1] and -8.96% in assay [2]. The viability increase in assay [3] is -1.76%. The viability was 101% in assay [4] and 98% in assay [5]. Further, the inhibition in assay [6] is 1.25%. In addition, the RAM network inhibition in assay [7] is 5.84%.

As for `O=C(NCCCN1CCCCC1)c1ccc2c(=O)n(CCc3ccccc3)c(=O)[nH]c2c1`, the growth inhibition in assay [1] was -7.09%; in assay [2], -6.43%. Moreover, the viability increase in assay [3] is -3.27%. Moreover, the viability in assay [4] is 77.3%; in assay [5], 83%. Further, the inhibition in assay [6] is 0.675%. The RAM network inhibition in assay [7] is 8.53%.

`COc1ccccc1OCC(=O)Nc1ccc(S(=O)(=O)N2CCCCCC2)cc1`: the figures for the growth inhibition in assay [1] and in assay [2] were -10.1% and -4.95%, respectively. In addition, in assay [3], the viability increase was 0.4%. For the same molecule, the values for the viability in assay [4] and in assay [5] were 83.1% and 82.1%, respectively. The inhibition in assay [6] was 2.08%. Also, the RAM network inhibition in assay [7] is 10.1%.

`COc1cc2c(cc1OC)C(c1ccco1)CC(=O)N2` (centres undefined): the growth inhibition in assay [1] was -6.61%; in assay [2], -1.62%. The viability increase in assay [3] is -2.43%. Further, the viability in assay [4] and in assay [5] was 101% throughout. Also, the inhibition in assay [6] was 1.06%. In assay [7], the RAM network inhibition was 3.34%.
